For data set [1], the system named is SH-SY5Y. Nature of the data set: Neuroprotection against H2O2-induced toxicity in human SH-SY5Y cells assessed as decrease in LDH release preincubated for 6 hrs followed by H2O2 addition and measured after 24 hrs. The class given is functional, cell-based. The method, boiled down: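 Cells pretreated with test agent (1 or 10 μM), then 600 μM H₂O₂; plasma membrane damage read as LDH leakage into medium (U/L). DMSO below 0.1% in all groups. Mean ± S.E.M. of three independent experiments.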
A general note: Release of lactate dehydrogenase indicates damage to the cell membrane.

Data set [2] has as its system SH-SY5Y. The data set can be described thus: Induction of oxidative stress in non-stimulated human SH-SY5Y cells assessed as reactive oxygen species level at 10 uM after 6 hrs by DHE dye based flow cytometry (reference value: 4.8%). The class given is cell-based.
In data set [3] the test system is SH-SY5Y. The data set can be described thus: Protection against H2O2-induced mitochondrial dysfunction in human SH-SY5Y cells assessed as mitochondrial membrane potential at 10 uM preincubated for 6 hrs followed by H2O2 addition and measured after 24 hrs by Rh123 staining based flow cytometry (reference value: 26.31 +/- 3.32%). The class given is functional. The method, boiled down:
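ΔΨm examined by inverted fluorescence microscopy and flow cytometry after pretreatment (1, 10 μM) and 600 μM H₂O₂. Reported as % of control. Mean ± S.E.M., three independent experiments.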
Background: Flow cytometry measures light scatter and fluorescence of single cells or particles in a stream.

Data set [4] has as its system SH-SY5Y. Nature of the data set: Protection against H2O2-induced oxidative stress in human SH-SY5Y cells assessed as reduction in MDA level preincubated for 6 hrs followed by H2O2 addition and measured after 24 hrs by thiobarbituric acid method. Type of data set: functional, cell-based. In short, it runs like this: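 Cellular SOD activity (units) and MDA content (μmol/g) measured in SH-SY5Y after pretreatment (1, 10 μM) and 600 μM H₂O₂. Mean ± S.E.M. of three independent experiments.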

Data set [5] concerns SH-SY5Y. The data set can be described thus: Protection against H2O2-induced apoptosis in human SH-SY5Y cells assessed as improvement in nuclear fragmentation at 1 to 10 uM preincubated for 6 hrs followed by H2O2 addition and measured after 24 hrs by Hoechst 33342 staining based inverted microscopic analysis. Type of data set: functional, cell-based. The method, boiled down: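 Hoechst 33342 nuclear staining after pretreatment and 600 μM H₂O₂. Nuclear fragmentation and DNA condensation were scored visually.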

For data set [6], the system named is SH-SY5Y. The data set can be described thus: Protection against H2O2-induced apoptosis in human SH-SY5Y cells assessed as early apoptotic cells at 1 uM preincubated for 6 hrs followed by H2O2 addition and measured after 24 hrs by Annexin V-FITC/propidium iodide staining based flow cytometry (reference value: 6.6%). Type of data set: functional.
The subject of data set [7] is SH-SY5Y. The data set can be described thus: Protection against H2O2-induced apoptosis in human SH-SY5Y cells assessed as late apoptotic cells at 1 uM preincubated for 6 hrs followed by H2O2 addition and measured after 24 hrs by Annexin V-FITC/propidium iodide staining based flow cytometry (reference value: 77.5%). Type of data set: functional.
For data set [8], the system named is SH-SY5Y. Nature of the data set: Induction of apoptosis in non-stimulated human SH-SY5Y cells assessed as early apoptotic cells at 10 uM measured after 6 hrs by Annexin V-FITC/propidium iodide staining based flow cytometry (reference value: 4.5%). Type of data set: cell-based.
Data set [9] has as its system Mus musculus. Nature of the data set: Induction of motor impairment in C57Bl/6 mouse at 10 mg/kg, ig treated for 10 days measured after 4 to 72 hrs for 3 mins by rota rod test. The class given is organism-based. The following applies: in vivo, po. A general note: Falling from the rotarod earlier than controls is read as motor impairment.
For data set [10], the system named is Mus musculus. Nature of the data set: Anti-parkinson's activity in MPTP-induced C57Bl/6 mouse model of Parkinson's disease assessed as increase in tyrosine hydroxylase expression in striatum at 10 to 20 mg/kg, ig pretreated for 10 days followed by MPTP challenge measured 10 days post MPTP addition by Western blot analysis. Type of data set: functional, organism-based. In short, it runs like this:
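Tissue taken 10 days after MPTP injection from mice dosed orally with 1 (10 or 20 mg/kg). TH in SNpc and striatum by western blot, and by DAB immunostaining. Three of the mice per group analysed. Mean ± S.D., n = 6 mice/group.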

In data set [11] the test system is Mus musculus. Nature of the data set: Anti-parkinson's activity in MPTP-induced C57Bl/6 mouse model of Parkinson's disease assessed as decrease in cleaved caspase3 expression in striatum at 10 to 20 mg/kg, ig pretreated for 10 days followed by MPTP challenge measured 10 days post MPTP addition by Western blot analysis. The class given is functional, organism-based.

A short description of data set [12]: Half life in Sprague-Dawley rat at 25 mg/kg, po by LC-MS/MS analysis. Type of data set: ADME, organism-based. The following applies: in vivo. In short, it runs like this: (§1)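 Male Sprague–Dawley rats dosed with 1 at 5 mg/kg i.v. (vehicle 5% DMSO, 2% F68, 93% saline) or 25 mg/kg p.o. (0.5% methylcellulose with 1% Tween 80). Orbital blood sampled at 0.083–24 h, 12 time points. Plasma PK parameters derived. Mean ± SD, n = 3.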

Data set [13] is described as follows: MRT in Sprague-Dawley rat at 25 mg/kg, po by LC-MS/MS analysis. The following applies: in vivo. The class given is ADME, organism-based. The method, boiled down: as §1
Data set [14] can be described thus: Clearance in Sprague-Dawley rat at 5 mg/kg, iv by LC-MS/MS analysis. Type of data set: ADME, organism-based. The following applies: in vivo. The method, boiled down: as §1
Data set [15] is described as follows: Activation of PI3K/Akt/mTOR signaling in human SH-SY5Y cells assessed as up regulation of HO-1 expression at 1 uM after 24 hrs by Western blot analysis relative to control. The class given is cell-based. The method, boiled down: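 HO-1 western blot in SH-SY5Y cells incubated 24 h with 1 at 0.1, 1 or 10 μM, without H₂O₂. Band densitometry expressed as % of control. Mean ± S.E.M. from three independent experiments.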

Data set [16] is described as follows: Activation of PI3K/Akt/mTOR signaling in human SH-SY5Y cells assessed as up regulation of H2O2-induced HO-1 expression at 1 uM preincubated for 6 hrs followed by H2O2 addition and after 24 hrs by Western blot analysis (reference value: 181.53 +/- 24.67%). Type of data set: cell-based. In short, it runs like this:
(§2)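 SH-SY5Y cells pretreated 6 h with 1 (1 or 10 μM), then exposed to 600 μM H₂O₂ for 24 h. HO-1 measured by western blot with densitometry and expressed as % of control. Mean ± S.E.M., three independent experiments.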

Data set [17] can be described thus: Activation of PI3K/Akt/mTOR signaling in human SH-SY5Y cells assessed as up regulation of H2O2-induced HO-1 expression at 10 uM preincubated for 6 hrs followed by H2O2 addition and after 24 hrs by Western blot analysis (reference value: 181.53 +/- 24.67%). Type of data set: cell-based. The method, boiled down: as §2
Data set [18] has as its system SH-SY5Y. The data set can be described thus: Neuroprotection against H2O2-induced cell death in human SH-SY5Y cells assessed as cell viability at 10 uM preincubated for 6 hrs followed by H2O2 addition and measured after 24 hrs in presence of PI3K/Akt/mTOR inhibitor LY294002 by MTT assay relative to control. The class given is functional. The following applies: read-out: Activity. The method, boiled down:
(§3)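 SH-SY5Y cells preincubated 1 h with LY294002 (5 μM) or rapamycin (100 nM). Then 1 (10 μM) for 6 h, then 600 μM H₂O₂. Viability by MTT. Mean ± S.E.M., three independent experiments.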

For data set [19], the system named is SH-SY5Y. The data set can be described thus: Neuroprotection against H2O2-induced cell death in human SH-SY5Y cells assessed as cell viability at 10 uM preincubated for 6 hrs followed by H2O2 addition and measured after 24 hrs in presence of PI3K/Akt/mTOR inhibitor rapamycin by MTT assay relative to control. The following applies: read-out: Activity. Type of data set: functional. In short, it runs like this: as §3

In data set [20] the test system is SH-SY5Y. Nature of the data set: Cytotoxicity against non-stimulated human SH-SY5Y cells assessed as effect on cell viability at 1 to 100 uM measured after 24 hrs by MTT assay.

The half-life is how long it takes for the measured level to halve. High values mean slow decline, low ones rapid decline. As a reminder, the MRT is the average time that molecules of a dose stay in the body. The clearance is a measure of how efficiently the substance is removed, as volume per time. Lower therefore signals inefficient removal.

The source made the active and inactive calls. The rule behind the calls is not given here.

For `COC(=O)[C@H](Cc1ccccc1)NC(=O)/C=C/c1ccc(O)c(O)c1` [N-CAFFEOYL-PHENYLALANINE METHYL ESTER], the Activity entry was “Dose-dependent effect” in the data set on SH-SY5Y [1]; 7.3% with SH-SY5Y [2]; 98.3% with SH-SY5Y [3]; “Dose-dependent effect” in the data set on SH-SY5Y [4]; 6.3% in the data set with SH-SY5Y [6]; 17.8% in the data set on SH-SY5Y [7]. The Activity in the data set on SH-SY5Y [8] is 1.4%; in the data set on Mus musculus [9], “Non-Toxic”; in data set [15], 155%; in data set [16], 274%; in [17], 325%; with SH-SY5Y [20] it was “Non-Toxic”. Besides, the result in the data set on SH-SY5Y [5], in the data set with Mus musculus [10] and in the data set on Mus musculus [11] was Active. This compound had a half-life in data set [12] of 2.7 h. Also, the MRT in [13] came out at 3.06 h. This compound returned a clearance in data set [14] of 25.5 mL/min/kg. Moreover, the viability at 10 µM in the data set with SH-SY5Y [18] was 60.5%; in the data set on SH-SY5Y [19], 65.9%.

The values are drawn from ChEMBL document CHEMBL4308887, “Synthesis and biological evaluation of clovamide analogues with catechol functionality as potent Parkinson's disease agents in vitro and in vivo” (Bioorg Med Chem Lett, 2019).
